Results reported in article PMC4608532 (ChemistryOpen, 2015).

System: HUVEC
Test: In vitro morphogenesis assay on HUVEC plated on Matrigel, VEGF-stimulated
Assay type: cell-based, Human
Details: 5 h incubation
In short: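 HUVEC (passages 2–10) were maintained at 37 °C, 5% CO2 in medium with 2% FBS and growth factors. 2.5×10^4 cells were seeded on pre-polymerized Matrigel and incubated for 5 h at 37 °C with or without test compound, under VEGF 10 ng mL−1 stimulation. Networks were imaged by phase contrast and scored as total branch length in pixels, with open ramifications counted as branches. Data were normalized to VEGF alone and given as mean±S.D. of 4–10 experiments, with a two-tailed paired Student's t test.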

Substance	VEGF-induced morphogenesis, % of VEGF alone (1 μM, VEGF 10 ng mL−1, length of branches, p>0.05)	effect on new capillary network formation induced by VEGF165 (in words) (VEGF165 10 ng mL−1)
Ac-KQMYLELGYATIKWL-NH2 [Compound 14, Ac-Lys-Gln-Met-Tyr-Leu-Glu-Leu-Gly-Tyr-Ala-Thr-Ile-Lys-Trp-Leu-amide]	82 %±21%	–
cyclo[DKP-RGD] [Compound 1]	–	markedly decreased
